Compounds with a hit are over-represented: about 1.6% of the library has one in this group of screens.
RAD54 inh: inhibitors of human RAD54 branch migration, primary screen, biochemical, fluorescence, single point. RAD54 Holliday junction branch migration, FAM/BHQ fluorescence. actives 0.14% (n = 360,000). inhibition, % at 10.4 µM. AID 602329, 2012;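 active means mean normalized replicate activity at least 40 and at least half of replicates scoring 40 or more; inconclusive means only one of the two criteria met; inactive means mean below 40 and under half of replicates reaching 40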;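 further: 0% = median of neutral control wells and 100% = median of positive control wells; inhibitors cause a drop in the FAM fluorescence signal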
dFosB act: activators of delta FosB homodimer, primary screen, biochemical, fluorescence polarization, TAMRA-CDK5 oligo, single point; purified delta FosB; percent of positive-control signal above neutral wells; activation, % at 25 µM; Protein FosB (Mus musculus), P13346; actives 0.99% (n = 340,000); AID 493131, 2011;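 active means mean activation above about 17%, with every replicate also reaching it, limit read from the data, passing the limit was not always enough; inconclusive means only one of the two conditions met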
S100A4 MyoIIA: inhibitors of S100A4-myosin IIA peptide binding, primary screen, biochemical, fluorescence polarization, TAMRA-MyoIIA peptide; actives 0.14% (n = 360,000); inhibition, % at 10.7 µM;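 active means mean inhibition of at least 70% across replicates, with every replicate also reaching that level; inconclusive means mean inhibition reaches 70% but some replicates fall short; inactive means mean inhibition below 70%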
Target sequence (P26447 whole entry, looked up): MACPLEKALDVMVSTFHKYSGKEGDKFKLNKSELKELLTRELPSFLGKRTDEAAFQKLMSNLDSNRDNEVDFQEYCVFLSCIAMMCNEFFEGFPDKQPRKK
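Compound dosing: one dose per compound; test system: human S100A4 monomer with TAMRA-labelled myosin IIA peptide; probe or stimulus: TAMRA-labelled myosin IIA heavy-chain peptide probe, 5 nM; medium: HEPES buffer with Ca2+, pH 7.2; schedule: 5 min incubation before reading; benchmarks: neutral control DMSO, positive control TFP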
PvdQ inh: P. aeruginosa PvdQ acylase inhibitors, primary screen, biochemical, fluorescence, plate reader and imaging, single point | AID 488965, 2010 | actives 0.063% (n = 340,000) | purified PvdQ acylase | inhibition, % at 10 µM; in the data active means inhibition above about 30%, passing the limit was not always enough; inconclusive means no clear call, values can overlap the other calls;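 further: 0% = vehicle neutral wells and 100% = reference inhibitor wells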
SR-BI DiI inh: inhibitors of SR-BI mediated HDL lipid uptake, primary screen, ldlA[mSR-BI] cells, fluorescence, single point | Scavenger receptor class B member 1 (Mus musculus), Q61009 | ldlA[mSR-BI] CHO cells, DiI-HDL uptake fluorescence, 3 h | inhibition, % at 12.5 µM | actives 0.96% (n = 320,000);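 active means mean replicate inhibition of at least 70% and a set share of replicates each scoring 70 or more; inconclusive means meets just one of the two criteria; inactive means fails both criteria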;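 further: 0% = median of neutral control wells and 100% = median of positive control wells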
Target sequence (Q61009 whole entry, looked up): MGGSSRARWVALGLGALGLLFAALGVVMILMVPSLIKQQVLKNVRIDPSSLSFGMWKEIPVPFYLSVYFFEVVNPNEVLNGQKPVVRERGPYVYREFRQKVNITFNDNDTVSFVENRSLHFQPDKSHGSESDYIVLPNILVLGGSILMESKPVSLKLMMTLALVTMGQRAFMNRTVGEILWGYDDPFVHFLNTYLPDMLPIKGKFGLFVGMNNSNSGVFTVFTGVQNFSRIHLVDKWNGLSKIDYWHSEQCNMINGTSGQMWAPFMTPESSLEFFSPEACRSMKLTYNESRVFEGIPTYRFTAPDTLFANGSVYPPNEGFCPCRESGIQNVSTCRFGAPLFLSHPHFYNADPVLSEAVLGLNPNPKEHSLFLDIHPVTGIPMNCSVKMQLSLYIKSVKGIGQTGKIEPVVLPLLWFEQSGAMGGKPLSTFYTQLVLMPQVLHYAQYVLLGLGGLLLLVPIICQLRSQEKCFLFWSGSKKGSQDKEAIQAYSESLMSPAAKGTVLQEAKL
SR-BI uptake up: activators of SR-BI mediated DiI-HDL uptake, primary screen, ldlA[mSR-BI] CHO cells, DiI fluorescence; 3 h; 100 = double the neutral-control signal; activation, % at 12.5 µM; actives 0.096% (n = 320,000); AID 504775, 2011;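 active means mean replicate activation of at least 60% and every replicate at or above 60%; inconclusive means mean or all-replicate condition met, but not both; inactive means mean below 60% and not all replicates reaching 60%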;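 further: 0% = median plate neutral-control signal and 100% = twice that signal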
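System: LDL receptor-deficient CHO ldlA cells overexpressing murine SR-BI | Timing: 3 h uptake period with compound, 37 °C | Medium: HEPES-buffered (25 mM, pH 7.4) F12 plus 0.5% BSA | Dosing: Single-point compound dose | Signal: Bottom-read fluorescence, 550/595 nm | Read-out: Retained DiI signal reflecting DiI-HDL uptake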
Active calls of the source: *; ? = inconclusive; / = not tested or not shown; + = active, no number.

SMILES	RAD54 inh	dFosB act	S100A4 MyoIIA	PvdQ inh	SR-BI DiI inh	SR-BI uptake up
CCCOc1ccc(NC(=O)C2CC(=O)N(C)C(=Nc3cccc(OC)c3)S2)cc1 (centres undefined)	6	-3	-1	-3	-3	3
COC(=O)[C@@H]1C[C@@H]2CC[C@@H](O)C[C@@H]2N1Cc1ccc(Cl)cc1	-6	2	13	-12	-14	14
CCOc1ccc(-c2csc(NC(=O)c3cccc(N4C(=O)CCC4=O)c3)n2)cc1	2	1	-2	8	90*	-90
CC/C(=N/NC(=O)c1ccc2c(c1)OCO2)c1ccccc1O	0	-4	1	2	100*	-100
COc1ccc(CN2C[C@@H](C)[C@H](OC)CN(C)C(=O)c3ccc(NC(C)=O)cc3OC[C@H]2C)cc1	/	/	13	/	/	/
CCCCc1c(C)nc(Nc2ccc(OC)cc2)[nH]c1=O	-9	2	/	0	-60	60*
COc1cc(/C=C/C(=O)Nc2ccc(C(C)=O)cc2)cc(OC)c1OC	/	5	4	9	75*	-75
CN(C)S(=O)(=O)c1ccc(-c2csc(N/N=C/c3ccc(O)cc3)n2)cc1	/	-6	1	-2	87*	-87
CCC(=O)N1C[C@@H]2[C@H](c3ccccc31)[C@@H](CO)N2C(=O)CC	1	/	73*	/	/	/
C=CC(=O)Nc1cccc(Nc2nc(N[C@H]3CC[C@H](N(C)C)CC3)nc3c2ncn3C(C)C)c1	24	22*	/	3	-23	23
COc1cccc(-c2cc(C(=O)Nc3cc(C)n(Cc4ccc(Cl)cc4)n3)no2)c1	2	9	-16	-2	68	-68
COc1ccc(NS(=O)(=O)c2ccc(C)c(C(=O)NNC(=O)c3ccccc3O)c2)cc1	-2	-11	-12	-6	97*	-97
O=[N+]([O-])c1ccc(O)c(N=Cc2sc3ccccc3c2O)c1	3	1	-13	10	124*	-125
Cc1[nH]n(-c2ccccc2)c(=O)c1/C=N/Nc1nncc(-c2ccccc2)n1	6	-10	-5	-5	91*	-91
CC(=NCc1ccco1)c1c(C)[nH]n(-c2nc3ccccc3s2)c1=O	/	-4	/	-15	19	-19
CCCN(CCC)c1nc(N)nc(-c2cc(Cl)ccc2OC)n1	/	-7	/	10	82*	-82
O=C(Nc1ccccc1N1CCN(C(=O)c2ccc(Cl)cc2)CC1)c1cccc(F)c1	13	-2	-2	7	74*	-74
Cc1cc(N(C)C(=O)c2ccc3c(c2)S(=O)(=O)c2cc(Cl)ccc2C3=O)c(C(F)(F)F)o1	4	-1	0	-15	74*	-74
O=C(c1cc([N+](=O)[O-])ccc1Cl)N1CCc2ccccc21	-11	-3	2	-8	15	-15
CCOc1ccc(C(=O)N/N=C/c2ccccc2[N+](=O)[O-])cc1	/	-8	/	-5	27	-27
CCOc1ccc(CNC(=O)CCCc2cn(C)c3ccccc23)cc1	-5	-8	2	-13	85*	-85
Cc1cc2oc(=O)cc(-c3ccccc3)c2c(C)c1-c1ccc(C#N)cc1	6	3	-2	3	82*	-82
COc1cccc(NC(=O)c2ccc3c(c2)N(C)CCS3)c1	-5	0	0	20	91*	-91
Cc1cc(C(=O)Nc2sc3c(c2C#N)CCC(C)C3)cs1 (centres undefined)	-7	-1	/	7	75*	-75
C[C@@H]1CN([C@@H](C)CO)C(=O)c2cc(NC(=O)Nc3cccc4ccccc34)ccc2O[C@H]1CN(C)S(=O)(=O)c1ccc(Cl)cc1	12	/	6	/	/	/
SMILES	RAD54 inh	dFosB act	S100A4 MyoIIA	PvdQ inh	SR-BI DiI inh	SR-BI uptake up
C[C@H](CO)N1C[C@H](C)[C@@H](CN(C)Cc2ccc(C(=O)O)cc2)Oc2ccc(NC(=O)C3CC3)cc2CC1=O	4	/	16	/	/	/
Cn1cc(C(=O)c2ccc(Cl)cc2Cl)cc1C(=O)N/N=C(\N)COc1cccc(C(F)(F)F)c1	-4	-9	/	-15	81*	-81
COc1ccc(C(=O)/C=C/Nc2ccc(NC(C)=O)cc2)cc1OC	-10	-9	/	-6	46	-46
C[C@H]1CN([C@@H](C)CO)C(=O)c2cc(NS(=O)(=O)c3ccc(F)cc3)ccc2O[C@@H]1CN(C)C(=O)Nc1ccc2c(c1)OCO2	-6	/	6	/	/	/
CC(=O)c1cc(-c2ccccc2)n(CC(=O)Nc2cc(C)cc(C)c2)c1C	0	33*	/	0	-5	5
Cc1noc(C)c1NC(=O)N(C)C[C@H]1Oc2ccc(N(C)C)cc2CC(=O)N([C@H](C)CO)C[C@@H]1C	9	/	-15	/	/	/
CC(C)CC#Cc1cnc2c(c1)C(=O)N([C@@H](C)CO)C[C@@H](C)[C@@H](CN(C)C(=O)CC1CC1)O2	/	/	-14	/	/	/
COc1ccc2c3c([nH]c2c1)[C@@H](CO)N(C(=O)C1CCCC1)CC31CN(C(=O)c2ccncc2)C1	/	/	1	/	/	/
Cc1noc(C)c1S(=O)(=O)N(C)C[C@H]1OCCCC[C@@H](C)Oc2ccc(NC(=O)Nc3cccc4ccccc34)cc2C(=O)N([C@@H](C)CO)C[C@@H]1C	9	/	-3	/	/	/
O=C(N[C@@H]1CC[C@@H](CCNC(=O)C2CC2)O[C@@H]1CO)c1ccncc1	3	/	2	/	/	/
Nc1nc(NCCCN2CCOCC2)nc(Nc2ccc(F)cc2)c1[N+](=O)[O-]	/	31*	/	-5	-11	11
CCOC(=O)c1c(C)[nH]c(C(=O)COC(=O)c2ccc(N3CCCC3=O)cc2)c1C	/	-2	/	6	-63	63*

High-throughput results deposited in PubChem by Broad Institute.
